# Screening data from PubChem.
# TRPC6 activator: mouse TRPC6 channel activation | HEK293-TRPC6 membrane potential dye fluorescence; stronger effect = higher value | Q61143 | AID 2550 | B-score at 10 µM | hit rate 0.13% among 310,000;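 active = B-score of the integrated fluorescence ratio above library mean plus 3 SD, and starting fluorescence ratio within library mean plus 5 SD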;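 also: higher score means more depolarization so channel activation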
# TRPC4 agonist: activators of mouse TRPC4 channel; hit rate 0.49% among 310,000; Q9QUQ5; B-score at 10 µM; AID 2237; HEK293 TRPC4beta/mu-opioid, Fluo4 calcium fluorescence; stronger effect = higher value;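 active = B-score above 5 SD of library B-scores, and initial fluorescence ratio not above library mean plus 5 SD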;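 also: positive B-score marks a calcium rise read as TRPC4 activation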
#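 Material: TRPC4beta and mu-opioid receptor HEK293 stable cells | Incubation: 45 min room-temperature Fluo4 loading, 110 s read | Detection: Kinetic Fluo4 calcium fluorescence | Measure: Integrated baseline-normalised fluorescence ratio, converted to per-well B score | Benchmarks: Low control buffer alone, high control maximal DAMGO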
# TRPC4 block: blocks the mouse TRPC4 cation channel; B-score at 10 µM; HEK293 TRPC4beta/mu-opioid, DAMGO-evoked Fluo4 calcium flux; stronger effect = lower value; hit rate 0.39% among 300,000;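 active = B-score over 3 SD under the library average, no early fluorescence shift, positive overall ratio signal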
#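 Assay system: Stable TRPC4beta/mu-opioid receptor HEK293 cells | Reagent: DAMGO in two steps, submaximal then maximal | Compound dosing: Single concentration per test compound | Signal: Fluo4 Ca2+ flux fluorescence | Evaluation: Per-well B score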
# TRPC4 PAM: TRPC4 (mouse) allosteric potentiation. B-score at 10 µM. Q9QUQ5. HEK293 TRPC4beta/mu-opioid, DAMGO EC20, Fluo-4 Ca2+ flux; stronger effect = higher value. hit rate 0.42% among 310,000;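 active = B-score of calcium response area above 5 SD of library B-scores, with initial fluorescence ratio within 5 SD of library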;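 also: B-score of integrated fluorescence ratio over time as area under calcium response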
# TRPC6 inh: mouse TRPC6 channel inhibition | Q61143 | HEK293-TRPC6, membrane potential dye, ACh-evoked depolarization; stronger effect = lower value | B-score at 10 µM | hit rate 1.1% among 310,000;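 active = B-score under library mean minus 3 SD, initial fluorescence not abnormally high, positive integrated signal ratio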;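 also: B-score derived from integrated fluorescence ratio over the kinetic read; more negative B-score means stronger inhibition of depolarization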
# TRPC4 sel inh 2: second selectivity test of TRPC6 inhibitors: effect on mouse TRPC4 | inhibition, % at 10 µM | HEK293 TRPC4/MOR, membrane potential dye fluorescence; channel activated by saturating DAMGO dose | shares compounds with TRPC6 inh | AID 2776 | hit rate 42% among 920;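 active = compounds whose fluorescence signal differed from control wells by over 3 SD, either direction, in both duplicate plates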
# TRPC4 spec: mouse TRPC4 off-target activity of TRPC6 inhibitors | shares compounds with TRPC6 inh | HEK293 TRPC4/mu-opioid, membrane potential fluorescence | activity change, negative = inhibition, % at 10 µM | hit rate 61% among 920;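 active = rise or fall in signal beyond 3 SD of buffer-only wells in both replicate plates, either sign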;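 also: integrated kinetic ratio of fluorescence range over baseline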
# HEK293 MPD ctr 2-1: second counter-screen for TRPC6 inhibitors: parental HEK293 cells; shares compounds with TRPC6 inh; parental HEK293 membrane potential dye fluorescence; maximal acetylcholine challenge after compound addition; signal change vs control, % at 10 µM; hit rate 31% among 920;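 active = membrane potential signal moving either way by over 3 SD of the maximum-effect control, in both duplicate plates, meaning non-specific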
# HEK293 MPD ctr-1: parental HEK293 nonspecific activity of TRPC6 inhibitors; shares compounds with TRPC6 inh; parental HEK293 membrane potential dye fluorescence; membrane potential signal change, % at 10 µM; hit rate 60% among 920;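 active = membrane potential signal shifting up or down by more than 3 SD of buffer-only wells, on both duplicate plates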
# HEK293 MPD ctr-2: parental HEK293 nonspecific activity of TRPC6 modulators | shares compounds with TRPC6 inh | hit rate 51% among 2,400 | membrane potential signal change, % at 10 µM | membrane potential dye fluorescence;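 active = membrane potential signal moves up or down beyond 5 SD from buffer-only wells, on both duplicate plates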
# HEK293 MPD ctr 2-2: second counter-screen for TRPC6 modulators: effect in parental HEK293 cells; shares compounds with TRPC6 inh; hit rate 14% among 2,400; membrane potential dye fluorescence; after compound, maximal acetylcholine stimulation; AID 488926; inhibition, % at 10 µM;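 active = membrane potential signal drops by more than 5 SD from the mean control signal, in both duplicate plates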;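 also: plate controls were acetylcholine ECmax control wells for no effect and buffer only wells for full effect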
# TRPC4/MOR mod: selectivity of TRPC6 modulators against mouse TRPC4; shares compounds with TRPC6 inh; HEK293 TRPC4/mu-opioid, membrane potential fluorescence; percent change from control (negative = decrease, positive = increase), % at 10 µM; hit rate 69% among 2,400; AID 488927;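 active = membrane potential signal moved up or down beyond 5 SD of buffer control wells, in both duplicate plates, actives on both sides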;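 also: plate controls were assay buffer wells for no effect and DAMGO maximal-effect wells for full effect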
# TRPC4 ctr inh 2: mouse TRPC4 off-target activity of TRPC6 modulators, second screen | shares compounds with TRPC6 inh | HEK293 TRPC4/mu-opioid, membrane potential dye fluorescence; stimulated with maximal-effect DAMGO | inhibition, % at 10 µM | hit rate 55% among 2,400 | AID 488928;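 active = drop in membrane potential signal beyond 5 SD of the control wells in both duplicate plates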;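 also: TRPC4 counter screen for TRPC6 hits run under conditions tuned for TRPC6 not TRPC4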
# TRPC6 inh conf: confirmation of mouse TRPC6 inhibitors. shares compounds with TRPC6 inh. inhibition, % at 10 µM. hit rate 43% among 3,300. HEK293-TRPC6, membrane potential dye, ACh-evoked depolarization;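 active = fluorescence ratio falls more than 5 SD below the full-stimulation control mean, in both duplicate runs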;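 also: integrated fluorescence ratio of peak minus minimum over baseline after agonist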
# TRPC6 act confirm: confirmation of mouse TRPC6 activators | shares compounds with TRPC6 inh | activation, % at 10 µM | AID 488961 | HEK293-TRPC6 membrane potential dye fluorescence, FDSS | hit rate 11% among 2,800;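 active = ratio signal rise beyond 5 SD above unstimulated control wells' mean, seen in both duplicate runs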;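 also: plate controls were buffer EC0 wells for no effect and acetylcholine ECmax response for full effect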
# An asterisk follows results filed as active; i = inactive; x = no result shown; + = active, no number. A selection: hits, their analogues and other compounds. The true share with any hit is near 2.3%.
SMILES,TRPC6 activator,TRPC4 agonist,TRPC4 block,TRPC4 PAM,TRPC6 inh,TRPC4 sel inh 2,TRPC4 spec,HEK293 MPD ctr 2-1,HEK293 MPD ctr-1,TRPC6 inh conf,TRPC6 act confirm,others
COc1ccc(S(=O)(=O)N2CCOCC2)cc1NC(=O)CN1CCN(C)CC1,i,i,i,i,i,x,x,x,x,x,x,
CCCC[n+]1c2ccccc2cc2ccccc21,i,i,-5*,i,-6.28*,x,x,x,x,55.5%*,i,HEK293 MPD ctr-2=-169.5%*;HEK293 MPD ctr 2-2=i;TRPC4/MOR mod=-100.5%*;TRPC4 ctr inh 2=73.5%*
CC(C)(C)OC(=O)NC(Cc1ccccc1)C(=O)O (stereo not given),i,i,i,i,i,x,x,x,x,x,x,
COc1ccc(Cl)cc1C(=O)CSc1nc(N)cc(N)n1,12.6*,i,i,i,-8.54*,x,x,x,x,71.5%*,173.0%*,HEK293 MPD ctr-2=i;HEK293 MPD ctr 2-2=i;TRPC4/MOR mod=i;TRPC4 ctr inh 2=i
O=C(N/N=C/c1sc2ccccc2c1O)c1cccc2ccccc12,22.4*,45*,i,i,i,x,x,x,x,x,251.0%*,HEK293 MPD ctr-2=834.0%*;HEK293 MPD ctr 2-2=+;TRPC4/MOR mod=121.0%*;TRPC4 ctr inh 2=42.0%*
COc1ccc(C(=O)NC(=S)Nc2ccc(S(=O)(=O)Nc3cc(OC)nc(OC)n3)cc2)cc1,i,i,i,i,i,x,x,x,x,x,x,
CCN(CC)CCCNc1cc(C(F)(F)F)c(C#N)c2nc3ccccc3n12,i,i,i,i,-6.53*,x,x,x,x,70.0%*,i,HEK293 MPD ctr-2=i;HEK293 MPD ctr 2-2=66.0%*;TRPC4/MOR mod=-66.0%*;TRPC4 ctr inh 2=71.0%*
CCOC(=O)N1CCN(C(=O)COc2ccc3ccccc3c2Br)CC1,i,i,i,i,-6.59*,x,x,x,x,i,x,HEK293 MPD ctr-2=i;HEK293 MPD ctr 2-2=i;TRPC4/MOR mod=12.5%*;TRPC4 ctr inh 2=i
O=C(Nc1ccnn1C1CCN(C(=O)c2cnsn2)CC1)c1cccc(F)c1,i,i,i,i,i,x,x,x,x,x,x,
c1ccc2c(N3CCOCC3)c3c(nc2c1)CCC3,i,i,i,i,-5.32*,x,x,x,x,i,i,HEK293 MPD ctr-2=-283.0%*;HEK293 MPD ctr 2-2=i;TRPC4/MOR mod=-40.5%*;TRPC4 ctr inh 2=48.0%*
CN1\C(=C/C=C/C=C/C=[N+](C)C)C(C)(C)c2ccccc21,i,i,i,i,-5.17*,x,x,x,x,48.0%*,i,HEK293 MPD ctr-2=533.0%*;HEK293 MPD ctr 2-2=i;TRPC4/MOR mod=-20.5%*;TRPC4 ctr inh 2=31.5%*
O=C(NCc1ccccc1F)C1CCCN(c2cnccn2)C1 (stereo not given),i,i,i,i,i,x,x,x,x,x,x,
CCC(=O)N1N=C(c2ccccc2)CC1c1ccccc1 (stereo not given),i,i,i,i,i,x,x,x,x,x,x,
CC(C)(C)n1nnnc1C(c1ccccc1)N1CCc2ccccc2C1 (stereo not given),i,i,i,i,-7.57*,i,12.4%*,i,6.8%*,i,i,
